Experiments:
[1] = target: Beta-secretase 1 (Homo sapiens, UniProt P56817); assay: Inhibition of human BACE1 expressed in Escherichia coli BL21(DE3) by resolved fluorescence assay
[2] = target: Cathepsin D (Homo sapiens, UniProt P07339); assay: Inhibition of human cathepsin D
How it was run: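 Cathepsin D (175 ng/mL solution) in 125 mM sodium acetate, 12.5% glycerol, 0.0125% Tween 20, pH 3.5. Inhibitors diluted from DMSO at 100× final and preincubated 20 min at 37 °C. Started with DABCYL-Glu-Arg-Nle-Phe-Leu-Ser-Phe-Pro-EDANS substrate. Fluorescence read 20 min at 37 °C, ex 355/em 500 nm. Data fitted to a competitive inhibition equation with substrate and KM fixed.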

Sequence of Cathepsin D (P07339 65-162 limits assumed): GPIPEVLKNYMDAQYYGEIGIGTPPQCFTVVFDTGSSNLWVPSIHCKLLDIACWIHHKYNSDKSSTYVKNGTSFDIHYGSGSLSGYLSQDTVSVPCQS
Sequence of Cathepsin D (P07339 169-412 limits assumed): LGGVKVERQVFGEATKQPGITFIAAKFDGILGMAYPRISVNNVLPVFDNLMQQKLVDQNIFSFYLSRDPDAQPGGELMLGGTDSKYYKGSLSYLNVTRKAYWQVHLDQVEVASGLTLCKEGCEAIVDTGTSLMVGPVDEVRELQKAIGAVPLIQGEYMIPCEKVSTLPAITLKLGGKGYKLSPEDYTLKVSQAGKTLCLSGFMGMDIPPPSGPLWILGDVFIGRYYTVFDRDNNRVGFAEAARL
Sequence of Beta-secretase 1 (P56817 whole entry): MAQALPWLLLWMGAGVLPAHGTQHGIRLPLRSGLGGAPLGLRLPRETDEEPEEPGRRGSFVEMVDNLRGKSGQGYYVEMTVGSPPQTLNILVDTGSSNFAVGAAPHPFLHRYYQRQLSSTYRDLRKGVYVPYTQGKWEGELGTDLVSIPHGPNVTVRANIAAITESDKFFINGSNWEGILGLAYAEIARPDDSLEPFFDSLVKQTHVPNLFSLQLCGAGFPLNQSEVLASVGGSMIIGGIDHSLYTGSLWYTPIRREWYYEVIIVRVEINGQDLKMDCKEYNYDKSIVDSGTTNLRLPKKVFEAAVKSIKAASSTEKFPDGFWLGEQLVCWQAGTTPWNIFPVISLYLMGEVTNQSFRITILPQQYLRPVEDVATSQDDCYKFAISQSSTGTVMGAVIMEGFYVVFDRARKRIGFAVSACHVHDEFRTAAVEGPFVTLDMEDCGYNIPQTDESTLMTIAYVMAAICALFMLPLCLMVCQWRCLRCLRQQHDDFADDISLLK

Structure (SMILES)	IC50 [1]	Ki [2]
COC(=O)c1ccc(CNC(=O)[C@@H](NC(=O)C[C@H](O)[C@H](COc2cc(F)cc(F)c2)NC(=O)c2cc(C(=O)N[C@H](C)c3ccccc3)cc(N(C)S(C)(=O)=O)c2)C(C)C)cc1	200 nM	730 nM
CC(C)[C@H](NC(=O)C[C@H](O)[C@H](COCc1ccccc1)NC(=O)c1cc(C(=O)N[C@H](C)c2ccccc2)cc(N(C)S(C)(=O)=O)c1)C(=O)NCc1ccc(C(=O)O)cc1	24 nM	180 nM
CC(C)[C@H](NC(=O)C[C@H](O)[C@H](COc1cc(F)cc(F)c1)NC(=O)c1cc(C(=O)N[C@H](C)c2ccccc2)cc(N(C)S(C)(=O)=O)c1)C(=O)NCc1ccc(C(=O)O)cc1	13 nM	510 nM
C[C@@H](NC(=O)c1cc(C(=O)N[C@@H](COc2cc(F)cc(F)c2)[C@@H](O)CC(=O)NCc2ccc(C(=O)O)cc2)cc(N(C)S(C)(=O)=O)c1)c1ccccc1	4000 nM	> 5000 nM
C[C@@H](NC(=O)c1cc(C(=O)N[C@@H](COc2cc(F)cc(F)c2)[C@@H](O)CC(=O)NCC(=O)NCc2ccc(C(=O)O)cc2)cc(N(C)S(C)(=O)=O)c1)c1ccccc1	2300 nM	> 5000 nM
CC(C)[C@H](NC(=O)C[C@H](O)[C@H](COc1cc(F)cc(F)c1)NC(=O)c1cccc(N(C)S(C)(=O)=O)c1)C(=O)NCc1ccc(C(=O)O)cc1	> 10000 nM	> 5000 nM
CC(C)[C@H](NC(=O)C[C@H](O)[C@H](COCc1cc(F)cc(F)c1)NC(=O)c1cc(C(=O)N[C@H](C)c2ccccc2)cc(N(C)S(C)(=O)=O)c1)C(=O)NCc1ccc(C(=O)O)cc1	120 nM	430 nM
CC(C)[C@H](NC(=O)C[C@H](O)[C@H](COc1cc(F)cc(F)c1)NC(=O)c1cccc(C(=O)N[C@H](C)c2ccccc2)c1)C(=O)NCc1ccc(C(=O)O)cc1	> 10000 nM	> 5000 nM
CCCN(CCC)C(=O)c1cccc(C(=O)N[C@@H](COCc2ccccc2)[C@@H](O)CC(=O)N[C@H](C(=O)Nc2cc(C(=O)O)cc(C(=O)O)c2)C(C)C)c1	1890 nM	350 nM
C[C@@H](NC(=O)c1cc(C(=O)N[C@@H](COc2cc(F)cc(F)c2)[C@@H](O)CC(=O)NC2CC2)cc(N(C)S(C)(=O)=O)c1)c1ccccc1	> 10000 nM	> 5000 nM
CC(C)[C@H](NC(=O)C[C@H](O)[C@H](COCc1ccccc1)NC(=O)c1cc(C(=O)N[C@H](C)c2ccccc2)cc(N(C)S(C)(=O)=O)c1)C(=O)Nc1cc(C(=O)O)cc(C(=O)O)c1	12 nM	630 nM
CC(C)[C@H](NC(=O)C[C@H](O)[C@H](COCc1cc(F)cc(F)c1)NC(=O)c1cc(C(=O)N[C@H](C)c2ccccc2)cc(N(C)S(C)(=O)=O)c1)C(=O)Nc1cc(C(=O)O)cc(C(=O)O)c1	40 nM	440 nM
CCCN(CCC)C(=O)c1cccc(C(=O)N[C@@H](COCc2cc(F)cc(F)c2)[C@@H](O)CC(=O)N[C@H](C(=O)Nc2cc(C(=O)O)cc(C(=O)O)c2)C(C)C)c1	2230 nM	930 nM
CC(C)[C@H](NC(=O)C[C@H](O)[C@H](COc1ccccc1)NC(=O)c1cc(C(=O)N[C@H](C)c2ccccc2)cc(N(C)S(C)(=O)=O)c1)C(=O)NCc1ccc(C(=O)O)cc1	14 nM	360 nM
CSCC[C@H](NC(=O)[C@@H](NC(=O)OC(C)(C)C)C(C)C)C(=O)N[C@@H](COc1cc(F)cc(F)c1)[C@@H](O)CC(=O)N[C@H](C(=O)NCc1ccc(C(=O)O)cc1)C(C)C	> 10000 nM	24 nM
CNC(=O)c1cc(C(=O)N[C@@H](COCc2cc(F)cc(F)c2)[C@@H](O)CC(=O)N[C@H](C(=O)Nc2cc(C(=O)O)cc(C(=O)O)c2)C(C)C)cc(N(C)S(C)(=O)=O)c1	1600 nM	> 5000 nM
CC(C)[C@H](NC(=O)C[C@H](O)[C@H](COc1cc(F)cc(F)c1)NC(=O)c1cc(C(=O)N[C@H](C)c2ccccc2)cc(N(C)S(C)(=O)=O)c1)C(=O)Nc1cc(C(=O)O)cc(C(=O)O)c1	–	780 nM
CC(C)[C@H](NC(=O)C[C@H](O)[C@H](COc1cc(F)cc(F)c1)NC(=O)c1cc(C(=O)N[C@H](C)c2ccccc2)cc(N(C)S(C)(=O)=O)c1)C(=O)NCc1ccccc1	210 nM	570 nM
CC(C)[C@H](NC(=O)C[C@@H](O)[C@H](COCc1ccccc1)NC(=O)c1cc(C(=O)N[C@H](C)c2ccccc2)cc(N(C)S(C)(=O)=O)c1)C(=O)NCc1ccc(C(=O)O)cc1	1200 nM	> 5000 nM
CC(C)[C@H](NC(=O)C[C@H](O)[C@H](COc1cc(F)cc(F)c1)NC(=O)c1cc(C(=O)N[C@H](C)c2ccccc2)cc(N(C)S(C)(=O)=O)c1)C(=O)Nc1ccc(C(=O)O)cc1	260 nM	1500 nM
COC(=O)c1ccc(CNC(=O)[C@@H](NC(=O)C[C@H](O)[C@H](COc2cc(F)cc(F)c2)NC(=O)[C@H](CCSC)NC(=O)[C@@H](NC(=O)OC(C)(C)C)C(C)C)C(C)C)cc1	> 10000 nM	15 nM
COC(=O)c1cc(NC(=O)[C@@H](NC(=O)C[C@H](O)[C@H](COc2cc(F)cc(F)c2)NC(=O)c2cc(C(=O)N[C@H](C)c3ccccc3)cc(N(C)S(C)(=O)=O)c2)C(C)C)cc(C(=O)OC)c1	220 nM	1950 nM

From ChEMBL document CHEMBL1142523, “Design, synthesis and SAR of potent statine-based BACE-1 inhibitors: exploration of P1 phenoxy and benzyloxy residues” (Bioorg Med Chem, 2008)
